Source: PubChem
Sampled rows, rich in hits. Any-hit rate of the full collection: about 4.7%.
MrgX1 PAM = human MrgX1 positive allosteric modulation, primary screen. Q96LB2. MrgX1-HEK293, Fluo-4 calcium flux, FDSS; hits give high values. B-score at 10 µM. 0.63% of 310,000 active. AID 588675;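 active = plate-corrected calcium response at least 3 library SD above typical, normal starting fluorescence, not activating the receptor alone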;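 also: compound read alongside a low EC10 to EC30 dose of BAM8-22 agonist; peak minus trough fluorescence over baseline measured at the second addition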
Target sequence (Q96LB2 whole entry, looked up): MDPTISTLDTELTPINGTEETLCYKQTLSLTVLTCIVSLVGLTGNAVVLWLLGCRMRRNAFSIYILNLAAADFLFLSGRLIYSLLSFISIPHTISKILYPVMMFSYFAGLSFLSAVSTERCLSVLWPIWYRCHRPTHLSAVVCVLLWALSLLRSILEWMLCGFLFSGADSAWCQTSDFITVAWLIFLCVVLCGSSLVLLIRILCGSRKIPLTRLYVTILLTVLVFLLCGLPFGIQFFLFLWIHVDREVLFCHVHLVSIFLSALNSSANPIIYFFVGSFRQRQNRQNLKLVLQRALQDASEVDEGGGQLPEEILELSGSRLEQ
MrgX1 antag = human MrgX1 receptor antagonism, primary screen. Q96LB2. MRGX1-HEK293 calcium flux, Fluo-4, BAM8-22 antagonism; hits give low values. B-score at 10 µM. 1.3% of 310,000 active. AID 588676;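 active = calcium-response B-score plate-corrected more than 3 library SD below zero, starting fluorescence within 5 deviations, no agonist response on first addition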;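 also: peak minus trough fluorescence over baseline after final BAM8-22 challenge near maximal dose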
MrgX1 ag = activates human MrgX1 receptor signaling. AID 588627. Q96LB2. B-score at 10 µM. MrgX1-HEK293 cells, Fluo-4 calcium fluorescence, agonist mode; hits give high values. 0.44% of 310,000 active;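 active = calcium response B-score plate-corrected fluorescence ratio at least 3 library SD, with starting fluorescence B-score inside 5 SD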
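Assay system: MrgX1-expressing HEK293 cells / Amount: fifteen thousand cells per well / Doses: test compound in the initial addition of three / Timing: cells plated overnight, dye loaded 0.5 h 37 °C, 0.5 h room temperature / Technique: kinetic calcium dye fluorescence, Fluo-4 NW / Control set: positive and negative controls per plate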
RGS4 pot = potentiators or activators of RGS4. 0.92% of 310,000 active. B-score at 10 µM. HEK293 M3R/inducible RGS4, carbachol calcium flux Fluo4; hits give low values. AID 463111;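 active = B-score of the integrated calcium signal more than 4 SD below the library mean, with starting fluorescence not abnormally high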;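 also: negative B-score means reduced calcium response which marks RGS4 activation or potentiation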
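Reagent: ECmax carbachol challenge; Test system: M3R-expressing HEK293 line, RGS4 induced by doxycycline; Schedule: overnight RGS4 induction, 30 min dye load 37 °C, 20 min compound RT; Detection: calcium dye Fluo4 fluorescence; Read-out: Agonist-evoked peak-minus-minimum fluorescence over baseline, integrated ratio, B score.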
Cl transport mod = KCC2 (human) Cl- transport modulation. B-score of Tl+ flux slope (higher = more flux/activation; lower = inhibition) at 10 µM. AID 1456. KCC2 cells, thallium flux FluoZin-2 fluorescence. 2.2% of 190,000 active. Q9H2X9;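 active = thallium flux slope and its plate-corrected score both differing from the plate sample mean at a set confidence after two filtering rounds, in either direction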;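 also: slope of fluorescence scaled to starting intensity during 10 to 20 s after thallium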
RGS4 block = inhibitors of human RGS4; P49798; HEK293 M3R/RGS4 inducible, Fluo-4 calcium flux; hits give high values; triggered by carbachol at its EC20; B-score at 10 µM; 0.45% of 310,000 active; AID 463165;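 active = B-score, a plate-corrected calcium signal, over three deviations above library mean, with baseline fluorescence within five deviations of library mean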;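 also: RGS4 expression induced by doxycycline in cells with stable M3 receptor; B-score is computed from the integrated fluorescence ratio over baseline after carbachol; higher B-score means a larger calcium signal and so more RGS4 inhibition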
Target sequence (P49798 whole entry, looked up): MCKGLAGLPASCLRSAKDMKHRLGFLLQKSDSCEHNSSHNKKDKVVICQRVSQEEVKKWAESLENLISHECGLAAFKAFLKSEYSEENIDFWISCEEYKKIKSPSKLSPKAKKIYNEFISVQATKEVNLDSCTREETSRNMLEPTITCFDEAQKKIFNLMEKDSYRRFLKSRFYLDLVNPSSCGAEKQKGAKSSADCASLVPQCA
KCC2 sec1 = confirmation of human KCC2 transport modulators; HEK293-KCC2, thallium flux, FluoZin2 fluorescence; hits give high values; normalised thallium flux (F/F0 slope) at 10 µM; 15% of 3,700 active; AID 1713; shares compounds with Cl transport mod;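 active = thallium flux slope above the same plate's solvent-only control mean plus 3 SD; inconclusive = the two replicate wells disagree; inactive = no significant difference from solvent-only control wells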
KCC2 bumet counter = bumetanide-insensitive thallium flux in KCC2 cells with ouabain, counter-screen; AID 1714; 49% of 3,700 active; normalized thallium flux at 10 µM; HEK293-KCC2 + bumetanide/ouabain, thallium flux FluoZin2; hits give high values; shares compounds with Cl transport mod;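 active = thallium entry rate above the same plate's blocked-transporter control wells by more than 3 SD; inconclusive = the two repeat wells disagree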;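 also: raw slope of fluorescence over initial fluorescence between 10 and 20 s after thallium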
KCC2 sec2 = KCC2 (human) modulation, second secondary assay; AID 1715; 23% of 3,700 active; normalized thallium flux at 10 µM; HEK293-KCC2, thallium flux FluoZin2 fluorescence; actives lie on both sides; F/F0 rise rate, 10–20 s post-thallium; shares compounds with Cl transport mod;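 active = thallium flux slope more than 3 SD above or below the plate's solvent-only control mean, mostly below; inconclusive = the two repeat wells disagreed; inactive = no significant shift from solvent-only controls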
HEK293 Tl flux = counter-screen for KCC2 modulators: effect in parental HEK293 cells; thallium flux rate (normalised fluorescence) at 10 µM; thallium flux FluoZin2, ouabain; baseline-ratio fluorescence slope, 10–20 s after thallium; AID 1716; 46% of 3,700 active; shares compounds with Cl transport mod;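 active = thallium flux rate significantly above the same plate's solvent-only control wells, beyond their mean plus 3 SD; inconclusive = the two replicate wells gave conflicting results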
KCC2 retest ouab = KCC2 (human) modulation, ouabain retest; shares compounds with Cl transport mod; HEK293-KCC2, thallium flux FluoZin2 fluorescence; bidirectional: low = inhibitor, high = activator; raw Tl+ flux slope (below DMSO = inhibition, above = activation) at 10 µM; 48% of 3,700 active; AID 1717;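 active = thallium flux slope beyond 3 SD from same-plate DMSO control mean in most replicates, usually higher, sometimes lower; inconclusive = repeat tests gave conflicting results; inactive = no significant difference from controls in most replicates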;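 also: slope of initial-normalized fluorescence between seconds 10 and 20 after thallium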
HEK counter2 = counter-screen for KCC2 modulators: effect in parental HEK293 cells; shares compounds with Cl transport mod; thallium flux FluoZin-2 fluorescence slope; thallium flux slope at 10 µM; 33% of 3,700 active; AID 1718;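 active = thallium flux slope above the same plate's solvent-control mean plus 3 SD in both duplicate wells; inconclusive = duplicate wells that disagreed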;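 also: run without ouabain in cells lacking the KCC2 cotransporter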
Of the large screens only hits and unclear results are named; the others gave an inactive call (follow-up assays come after a bar, where shown).

COc1ccc(/C=C2\CCc3ccccc3C2=O)cc1CN1CCOCC1	Cl transport mod -5 | KCC2 sec1 inconclusive | KCC2 bumet counter inconclusive | KCC2 sec2 0.023 | HEK293 Tl flux inactive | KCC2 retest ouab inconclusive | HEK counter2 inactive
CCC(C)c1ccccc1N=Cc1ccc2c(c1)OCO2 (configuration not stated)	none (no result: Cl transport mod)
CCOc1ccc(Nc2nc(NCCN3CCOCC3)nc(OC)n2)cc1	none (no result: Cl transport mod) | KCC2 sec1 inactive | KCC2 bumet counter inconclusive | KCC2 sec2 inactive | HEK293 Tl flux inactive | KCC2 retest ouab inactive | HEK counter2 inactive
CSc1ccccc1C(=O)N1CCOCC1	none (no result: Cl transport mod)
O=c1c2ccccc2[nH]c(=S)n1CCc1ccccc1	Cl transport mod 29 | KCC2 sec1 0.027 | KCC2 bumet counter 0.072 | KCC2 sec2 inactive | HEK293 Tl flux 0.11 | KCC2 retest ouab 0.061 | HEK counter2 0.055
CCOC(=O)c1cnc(-c2cccc(OC)c2)[nH]c1=O	none (no result: Cl transport mod) | KCC2 sec1 inactive | KCC2 bumet counter inconclusive | KCC2 sec2 inactive | HEK293 Tl flux inactive | KCC2 retest ouab inactive | HEK counter2 inactive
Cc1c(NC(=O)c2cc(-c3cccc(Cl)c3)on2)c(=O)n(-c2ccccc2)n1C	none (no result: Cl transport mod)
CCOc1ccccc1NC(=O)C(=O)/C=C(\O)c1cc(OC)ccc1OC	Cl transport mod 5.8 | KCC2 sec1 inactive | KCC2 bumet counter 0.026 | KCC2 sec2 inactive | HEK293 Tl flux 0.022 | KCC2 retest ouab 0.029 | HEK counter2 0.014
Cc1nc(-c2nc(-c3c(C(=O)NNC(=O)Nc4ccccc4)noc3C)cs2)cs1	none
O=S1(=O)C=C(SCc2ccc(F)cc2)Nc2ccccc21	Cl transport mod -4.3 | KCC2 sec1 inactive | KCC2 bumet counter inactive | KCC2 sec2 inactive | HEK293 Tl flux inactive | KCC2 retest ouab 0.027 | HEK counter2 inactive
Cn1c(SCc2ccccc2Cl)nc2ccccc21	Cl transport mod -4.3 | KCC2 sec1 inconclusive | KCC2 bumet counter inconclusive | KCC2 sec2 0.024 | HEK293 Tl flux inactive | KCC2 retest ouab 0.014 | HEK counter2 inactive
CC(OC(=O)/C(C#N)=C/c1ccc(N(C)C)cc1)C(=O)N(C)Cc1ccccc1 (configuration not stated)	none (no result: Cl transport mod)
CS(=O)(=O)Nc1ccc(C(=O)N2CCN(c3ccccc3)CC2)cc1	none | KCC2 sec1 inactive | KCC2 bumet counter inactive | KCC2 sec2 inactive | HEK293 Tl flux inactive | KCC2 retest ouab inactive | HEK counter2 inactive
Cc1c(NC(=O)CSCc2ccco2)c(=O)n(-c2ccccc2)n1C	none (no result: Cl transport mod)
Cc1ccc([N+](=O)[O-])c(-c2n[nH]c(=S)n2-c2cccc(Cl)c2)c1	Cl transport mod 7.13 | KCC2 sec1 0.014 | KCC2 bumet counter 0.0322 | KCC2 sec2 inactive | HEK293 Tl flux 0.0122 | KCC2 retest ouab inconclusive | HEK counter2 0.0119
Nc1nnc(SCC(=O)c2ccccc2)s1	none (no result: Cl transport mod)
O=C(CSc1nc(-c2ccccc2)nc2ccccc12)Nc1cccc(C(=O)O)c1	Cl transport mod 7.4 | KCC2 sec1 inactive | KCC2 bumet counter 0.014 | KCC2 sec2 inactive | HEK293 Tl flux 0.015 | KCC2 retest ouab 0.025 | HEK counter2 0.017
O=C(NNC(=O)c1sccc1-n1cccc1)c1ccc(F)cc1	none (no result: Cl transport mod) | KCC2 sec1 inactive | KCC2 bumet counter 0.017 | KCC2 sec2 inactive | HEK293 Tl flux inconclusive | KCC2 retest ouab 0.026 | HEK counter2 inactive
O=C(NNc1nc2c(F)cccc2s1)C1COc2ccccc2O1 (configuration not stated)	Cl transport mod 10 | KCC2 sec1 inactive | KCC2 bumet counter 0.037 | KCC2 sec2 0.047 | HEK293 Tl flux 0.035 | KCC2 retest ouab 0.038 | HEK counter2 0.03
COCCNC(=S)N1CCC(Cc2ccccc2)CC1	Cl transport mod -4.2 | KCC2 sec1 inactive | KCC2 bumet counter inactive | KCC2 sec2 inactive | HEK293 Tl flux inactive | KCC2 retest ouab 0.015 | HEK counter2 inactive
CCOC(=O)c1ccc(NC(=S)NCCc2ccccc2)cc1	none (no result: Cl transport mod)
Cc1nc(N2CCN(Cc3ccccc3)CC2)nc2c1C(=O)CCC2	Cl transport mod -2.93 | KCC2 sec1 inactive | KCC2 bumet counter inactive | KCC2 sec2 inconclusive | HEK293 Tl flux inactive | KCC2 retest ouab 0.0153 | HEK counter2 inactive
Cc1ccc(S(=O)(=O)N(OCc2ccccc2)C(C)C(=O)O)cc1 (configuration not stated)	none (no result: Cl transport mod)
CCC(=O)NNC(=O)c1cc(COc2cc(Cl)cc(Cl)c2)on1	Cl transport mod 8.6 | KCC2 sec1 inactive | KCC2 bumet counter 0.018 | KCC2 sec2 inactive | HEK293 Tl flux 0.017 | KCC2 retest ouab inconclusive | HEK counter2 0.014
Cc1ccc(-c2c(C(=O)O)c3ccccc3[nH]c2=O)cc1	none (no result: Cl transport mod)
O=C1CCC(=O)N1c1ccc(NC2CCN(Cc3ccccc3)CC2)c([N+](=O)[O-])c1	Cl transport mod -5.9 | KCC2 sec1 inactive | KCC2 bumet counter inactive | KCC2 sec2 0.025 | HEK293 Tl flux inconclusive | KCC2 retest ouab inactive | HEK counter2 inactive
O=C(COc1ccccc1)N1CCc2ccccc21	none
COC(=O)c1ccc(C2c3c(oc4ccccc4c3=O)C(=O)N2CCCN2CCOCC2)cc1 (configuration not stated)	Cl transport mod -4.5 | KCC2 sec1 inactive | KCC2 bumet counter 0.0061 | KCC2 sec2 inactive | HEK293 Tl flux inactive | KCC2 retest ouab inactive | HEK counter2 inactive
O=C(NNC(=O)c1cc(-c2ccccc2)nn1-c1ccccc1)c1ccccc1	Cl transport mod 29 | KCC2 sec1 inactive | KCC2 bumet counter 0.1 | KCC2 sec2 0.067 | HEK293 Tl flux 0.067 | KCC2 retest ouab 0.076 | HEK counter2 0.063
O=C(NC(=S)Nc1nc(-c2ccc([N+](=O)[O-])cc2)cs1)c1ccco1	none (no result: Cl transport mod)
CC(C)N(C(=O)CSc1nnc(-c2cc3ccccc3cc2O)n1Cc1ccco1)C(C)C	none
